# Measured values as given in PMC2825117 (Journal of Medicinal Chemistry, 2010).
# Columns and labels:
# [1] = biological target: PHD2 (Homo sapiens, UniProt Q9GZT9); experiment: PHD2 biochemical activity assay; details: hydroxylation of CODD peptide substrate, MALDI-TOF MS
# [2] = biological target: FIH (Homo sapiens, UniProt Q9NWT6); experiment: FIH MALDI-TOF hydroxylation assay; format: biochemical
# [3] = biological target: T1, JMJD2E (Homo sapiens, UniProt B2RXH2); experiment: MALDI-TOF MS based demethylation assay, JMJD2E; format: biochemical
# T1 sequence (B2RXH2 1-337): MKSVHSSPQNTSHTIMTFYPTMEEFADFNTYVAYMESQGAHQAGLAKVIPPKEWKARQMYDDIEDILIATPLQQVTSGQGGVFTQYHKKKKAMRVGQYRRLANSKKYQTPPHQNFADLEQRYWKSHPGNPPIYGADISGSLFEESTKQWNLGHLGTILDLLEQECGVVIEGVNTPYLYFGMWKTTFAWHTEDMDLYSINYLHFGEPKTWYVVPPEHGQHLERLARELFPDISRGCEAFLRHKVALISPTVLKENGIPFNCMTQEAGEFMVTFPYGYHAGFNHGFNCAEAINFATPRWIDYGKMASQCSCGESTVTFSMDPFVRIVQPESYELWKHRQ
# Procedure, shortened: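 Enzyme: human JMJD2E catalytic domain (residues 1-337), expressed in E. coli as N-terminal His6-tagged protein and purified by Ni-affinity chromatography. Quenched reaction mixtures are mixed with α-cyano-4-hydroxycinnamic acid matrix and analysed by MALDI-TOF MS. Percentage demethylation comes from the relative intensities of the peptide methylation states. IC50 is derived from how percentage demethylation varies across inhibitor concentrations.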
# [4] = biological target: T2, JMJD2A (Homo sapiens, UniProt O75164); experiment: MALDI-TOF MS based demethylation assay, JMJD2A; format: biochemical
# T2 sequence (O75164 1-1064): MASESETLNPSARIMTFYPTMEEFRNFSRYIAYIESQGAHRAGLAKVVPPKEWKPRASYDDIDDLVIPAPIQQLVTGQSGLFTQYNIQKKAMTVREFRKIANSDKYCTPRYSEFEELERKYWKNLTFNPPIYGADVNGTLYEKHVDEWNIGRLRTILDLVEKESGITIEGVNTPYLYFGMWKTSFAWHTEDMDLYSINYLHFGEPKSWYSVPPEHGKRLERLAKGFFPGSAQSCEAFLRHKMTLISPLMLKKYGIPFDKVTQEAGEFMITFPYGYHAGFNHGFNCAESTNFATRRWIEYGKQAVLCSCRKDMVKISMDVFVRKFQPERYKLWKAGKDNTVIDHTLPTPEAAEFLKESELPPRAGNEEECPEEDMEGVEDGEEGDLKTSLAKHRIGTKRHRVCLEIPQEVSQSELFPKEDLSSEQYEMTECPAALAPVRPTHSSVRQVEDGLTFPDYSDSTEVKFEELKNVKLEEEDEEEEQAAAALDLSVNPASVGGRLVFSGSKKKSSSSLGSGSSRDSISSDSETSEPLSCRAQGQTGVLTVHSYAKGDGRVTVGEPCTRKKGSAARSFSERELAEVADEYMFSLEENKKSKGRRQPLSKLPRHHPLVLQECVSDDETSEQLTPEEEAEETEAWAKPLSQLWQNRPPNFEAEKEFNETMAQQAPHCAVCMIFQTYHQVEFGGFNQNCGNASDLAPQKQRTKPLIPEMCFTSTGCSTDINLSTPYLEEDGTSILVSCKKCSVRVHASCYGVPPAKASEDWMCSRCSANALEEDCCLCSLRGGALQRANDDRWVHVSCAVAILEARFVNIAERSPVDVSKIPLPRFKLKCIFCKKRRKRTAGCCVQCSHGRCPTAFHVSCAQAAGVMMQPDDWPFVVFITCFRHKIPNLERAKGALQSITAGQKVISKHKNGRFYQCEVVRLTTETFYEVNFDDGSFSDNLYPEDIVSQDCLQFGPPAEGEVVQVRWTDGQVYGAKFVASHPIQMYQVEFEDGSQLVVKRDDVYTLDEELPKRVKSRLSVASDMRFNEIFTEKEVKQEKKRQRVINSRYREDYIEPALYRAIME
# Sequence of FIH (Q9NWT6 whole entry): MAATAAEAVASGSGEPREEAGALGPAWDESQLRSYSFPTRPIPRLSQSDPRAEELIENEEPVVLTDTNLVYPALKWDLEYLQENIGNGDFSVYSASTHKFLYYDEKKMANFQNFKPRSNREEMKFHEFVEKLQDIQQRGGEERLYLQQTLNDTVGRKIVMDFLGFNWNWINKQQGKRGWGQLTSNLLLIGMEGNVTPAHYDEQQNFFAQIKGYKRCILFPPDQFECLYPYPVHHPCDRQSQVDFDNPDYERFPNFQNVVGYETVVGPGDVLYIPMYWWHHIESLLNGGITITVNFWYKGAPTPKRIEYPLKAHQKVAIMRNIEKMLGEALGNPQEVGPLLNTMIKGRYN
# Sequence of PHD2 (Q9GZT9 whole entry): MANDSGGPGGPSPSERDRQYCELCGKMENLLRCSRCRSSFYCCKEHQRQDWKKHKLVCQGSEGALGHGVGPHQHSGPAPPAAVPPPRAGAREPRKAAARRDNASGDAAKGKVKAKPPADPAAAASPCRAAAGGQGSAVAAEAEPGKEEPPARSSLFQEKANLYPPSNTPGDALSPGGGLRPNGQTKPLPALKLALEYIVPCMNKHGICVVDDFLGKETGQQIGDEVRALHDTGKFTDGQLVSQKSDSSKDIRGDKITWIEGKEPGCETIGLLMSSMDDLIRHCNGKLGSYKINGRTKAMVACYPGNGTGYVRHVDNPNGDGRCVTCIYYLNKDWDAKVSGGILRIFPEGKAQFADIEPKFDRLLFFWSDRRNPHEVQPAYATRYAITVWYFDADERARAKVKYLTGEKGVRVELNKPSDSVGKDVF
SMILES,inhibitory activity toward PHD2 (in words) [1],IC50 [2] [µM],IC50 [3] [µM],also measured
"O=C(O)CNC(=O)C(=O)O [1a, N-oxalylglycine, reference compound]",potent inhibitor of PHD2,–,–,–
CC(C)(C)c1ccc(S(=O)(=O)Oc2ccc(C[C@@H](NC(=O)C(=O)O)C(=O)O)cc2)cc1 [7c],No inhibitory activity,37.2,–,selectivity of inhibition (JMJD2E) with regard to FIH ([2]; comparison of JMJD2E FDH IC50 and FIH MALDI-TOF IC50): relatively low
O=C(O)C(=O)N[C@H](Cc1ccc(OS(=O)(=O)c2ccccc2)cc1)C(=O)O [7d],–,–,43,IC50 [4]: 17 µM
O=C(O)C(=O)N[C@H](Cc1ccc(OS(=O)(=O)c2ccc(F)cc2)cc1)C(=O)O [7e],No inhibitory activity,–,–,–
O=C(O)C(=O)N[C@H](Cc1ccc(OS(=O)(=O)c2ccc(Br)cc2)cc1)C(=O)O [7f],No inhibitory activity,60.2,–,–
O=C(O)C(=O)N[C@H](Cc1ccc(OCc2ccccc2[N+](=O)[O-])cc1)C(=O)O [10k],–,–,47,–
